Test results as given in ChEMBL document CHEMBL3593222, “6-Phenoxy-2-phenylbenzoxazoles, novel inhibitors of receptor for advanced glycation end products (RAGE)” (Bioorg Med Chem, 2015).
Calls of active or inactive are those of the source. The calls are words filed in the database; no cut-off is given here.

Columns and labels:
HT-22 [1] = assay: (§1) Cytotoxicity against mouse HT22 cells assessed as cell viability at 10 uM after 18 hrs by MTT assay; assay type: cell-based; settings: ht-22, 18 h, 10 µM
Method in brief: (§2)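 HT22 cells were grown in DMEM with 10% FBS and penicillin/streptomycin at 37 °C in 5% CO2, and seeded at 5000 cells/well. Next day they were exposed to 10 µM compound for 18 h. MTT was then added for 3 h, formazan dissolved in acidic 2-propanol, and OD read at 570 nm. Viability is blank-corrected absorbance relative to control. Run in triplicate.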

[2] = biological target: Advanced glycosylation end product-specific receptor (Homo sapiens) (UniProt Q15109); assay: Inhibition of human RAGE-amyloid beta-42 interaction at 4 uM preincubated for 30 mins measured after 1 hr by FRET assay relative to control
Method in brief: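 Biotinylated human RAGE (2.5 µg) was premixed with 200 ng Cy3-streptavidin in PBS for 30 min at rt. Aβ42-FITC (50 µL of 40 nM) and compound (50 µL of 4 µM) were then added, in 200 µL final volume with 0.1% DMSO. Fluorescence was read 1 h later. FRET efficiency was computed from donor emission with and without acceptor, and percent inhibition was taken against vehicle. Triplicate.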

HT-22 [3] = assay: Neuroprotective activity in mouse HT22 cells assessed as inhibition of amyloid beta-induced cytotoxicity by measuring cell viability at 10 uM after 18 hrs by MTT assay; assay type: functional; settings: HT-22, 18 h
Method in brief: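 Aβ peptide was pretreated in HFIP, dried to a film, redissolved in DMSO, and aggregated at 200 µM in PBS for 24 h at 4 °C. HT22 cells (5000/well) were exposed the next day to 2 µM aggregated Aβ plus 10 µM compound for 18 h. Viability was read by MTT at 570 nm, and percent inhibition was calculated against Aβ with vehicle. Triplicate.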

[4] = Solubility of the compound in water; assay type: physicochemical; settings: buffer
[5] = as §1; assay type: cell-based, HT-22; settings: HT22 cells, read-out: Activity; method in brief: as §2
Mus musculus [6] = assay: Antialzheimer activity in APPsw/PS1 transgenic mouse assessed as reduction of total amyloid beta 1-42 level in brain homogenates at 50 mg/kg, po administered every 2 days for 4 weeks by ELISA
Mus musculus [7] = assay: Toxicity in APPsw/PS1 transgenic mouse at 50 mg/kg, po administered every 2 days for 4 weeks; assay type: organism-based; settings: in vivo
Mus musculus [8] = assay: Antialzheimer activity in APPsw/PS1 transgenic mouse assessed as reduction of total amyloid beta 1-42 level in brain homogenates at 50 mg/kg, po administered every 2 days for 4 weeks by ELISA; assay type: functional, organism-based
Method in brief: (§3)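 Male APPsw/PS1 mice, 34 weeks old (n = 4–5), dosed by gavage at 50 mg/kg every 2 days for 4 weeks. Total Aβ1–40 and Aβ1–42 were measured by ELISA kit. Results given as mean ± SD.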

Mus musculus [9] = assay: Antialzheimer activity in APPsw/PS1 transgenic mouse assessed as reduction of total amyloid beta 1-40 level in brain homogenates at 50 mg/kg, po administered every 2 days for 4 weeks by ELISA; assay type: functional, organism-based; method in brief: as §3
Mus musculus [10] = assay: Antialzheimer activity in APPsw/PS1 transgenic mouse assessed as reduction of total amyloid beta 1-40 level in brain homogenates at 50 mg/kg, po administered every 2 days for 4 weeks by ELISA

Chain of Advanced glycosylation end product-specific receptor (Homo sapiens) (Q15109 whole entry): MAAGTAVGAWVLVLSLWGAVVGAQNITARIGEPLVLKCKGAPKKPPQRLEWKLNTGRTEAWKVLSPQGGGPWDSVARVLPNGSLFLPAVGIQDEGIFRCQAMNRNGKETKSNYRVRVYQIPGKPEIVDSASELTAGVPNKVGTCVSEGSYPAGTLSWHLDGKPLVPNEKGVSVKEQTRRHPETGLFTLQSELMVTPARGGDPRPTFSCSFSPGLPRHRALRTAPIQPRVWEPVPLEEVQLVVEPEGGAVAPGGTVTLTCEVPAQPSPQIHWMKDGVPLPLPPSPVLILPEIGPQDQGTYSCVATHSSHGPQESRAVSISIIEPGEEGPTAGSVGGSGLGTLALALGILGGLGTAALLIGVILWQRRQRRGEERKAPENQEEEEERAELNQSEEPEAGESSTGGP

| SMILES | inhibition [2] | viability at 18 h, 10 µM [5] [%] | other results |
| --- | --- | --- | --- |
| CC(C)(C)OC(=O)N1CCN(CCCOc2ccc(-c3nc4ccc(Oc5cccc(C(F)(F)F)c5)cc4o3)cc2)CC1 | 22.8% | – | Activity (HT-22 [1]): Non-toxic; inhibition at 10 µM (HT-22 [3]): 56.2% |
| Clc1ccc(Oc2ccc3nc(-c4ccc(OCC5CCN(Cc6ccccc6)CC5)cc4)oc3c2)cc1 | 5.1% | 82.4 | solubility [4]: Insoluble |
| Clc1ccc(Oc2ccc3nc(-c4ccc(OCCCN5CCC(c6ccccc6)CC5)cc4)oc3c2)cc1 | inactive | – | solubility [4]: Insoluble; Activity (HT-22 [1]): Non-toxic |
| Clc1ccc(Oc2ccc3nc(-c4ccc(OC5CCNCC5)cc4)oc3c2)cc1 | 20.6% | 20.6 | – |
| CCN1CCC(COc2ccc(-c3nc4ccc(Oc5ccc(Cl)cc5)cc4o3)cc2)CC1 | 2.1% | 4.1 | – |
| CC(C)(C)OC(=O)N1CCN(CCCOc2ccc(-c3nc4ccc(Oc5ccc(C(F)(F)F)cc5)cc4o3)cc2)CC1 | 27.8% | 7.9 | – |
| Clc1ccc(Oc2ccc3nc(-c4ccc(OCCCN5CCN(c6ncccn6)CC5)cc4)oc3c2)cc1 | 25.1% | 25.1 | solubility [4]: Insoluble |
| Clc1ccc(Oc2ccc3nc(-c4ccc(OCCN5CCCCC5)cc4)oc3c2)cc1 | 18.5% | 21.4 | – |
| CC(C)(C)c1ccc(Oc2ccc3nc(-c4ccc(OCCCN5CC[C@@H](N)C5)cc4)oc3c2)cc1 | inactive | 12.8 | – |
| CC(C)N1CCC(Oc2ccc(-c3nc4ccc(Oc5ccc(Cl)cc5)cc4o3)cc2)CC1 | 12.7% | 86.5 | – |
| CCN(CC)CCCOc1ccc(-c2nc3ccc(Oc4ccc(Cl)cc4)cc3o2)cc1 | 4.9% | 32.1 | – |
| CC(C)(C)c1ccc(Oc2ccc3nc(-c4ccc(OCCCN5CCCCC5)cc4)oc3c2)cc1 | inactive | 49.4 | – |
| CC(C)(C)OC(=O)N[C@@H]1CCN(CCCOc2ccc(-c3nc4ccc(Oc5ccc(Cl)cc5)cc4o3)cc2)C1 | 90.2% | 63.2 | – |
| CCN(CC)CCCOc1ccc(-c2nc3ccc(Oc4ccc(C(C)(C)C)cc4)cc3o2)cc1 | inactive | 74.1 | – |
| Clc1ccc(Oc2ccc3nc(-c4ccc(OCC5CCNCC5)cc4)oc3c2)cc1 | inactive | 29 | – |
| CC(C)(C)OC(=O)N[C@H]1CCN(CCCOc2ccc(-c3nc4ccc(Oc5ccc(C(C)(C)C)cc5)cc4o3)cc2)C1 | 61.6% | 8.2 | – |
| Clc1ccc(Oc2ccc3nc(-c4ccc(OCCCN5CCNCC5)cc4)oc3c2)cc1 | 42.7% | 18.5 | – |
| CN1CCN(CCCOc2ccc(-c3nc4ccc(Oc5ccc(Cl)cc5)cc4o3)cc2)CC1 | 24.3% | 69.3 | – |
| CN1CCC(Oc2ccc(-c3nc4ccc(Oc5ccc(Cl)cc5)cc4o3)cc2)CC1 | 19.5% | 74.3 | – |
| CC(C)(C)c1ccc(Oc2ccc3nc(-c4ccc(OCCCN5CC[C@H](N)C5)cc4)oc3c2)cc1 | 54.7% | 60.3 | – |
| FC(F)(F)c1cccc(Oc2ccc3nc(-c4ccc(OCCCN5CCCCC5)cc4)oc3c2)c1 | 42.7% | 4.4 | – |
| CC(C)(C)OC(=O)N1CCN(CCCOc2ccc(-c3nc4ccc(Oc5ccc(F)cc5)cc4o3)cc2)CC1 | 21% | 15.2 | inhibition at 10 µM (HT-22 [3]): 62.3% |
| CCN(CC)CCOc1ccc(-c2nc3ccc(Oc4ccc(Cl)cc4)cc3o2)cc1 | 33.5% | 85.2 | – |
| OCCN1CCN(CCCOc2ccc(-c3nc4ccc(Oc5ccc(Cl)cc5)cc4o3)cc2)CC1 | 3.3% | 3.3 | – |
| CC(C)OC(=O)N1CCN(CCCOc2ccc(-c3nc4ccc(Oc5ccc(Cl)cc5)cc4o3)cc2)CC1 | 25.9% | – | Activity (HT-22 [1]): Non-toxic; inhibition at 10 µM (HT-22 [3]): 54.4% |
| Clc1ccc(Oc2ccc3nc(-c4ccc(OCCCN5CCN(c6ccccc6)CC5)cc4)oc3c2)cc1 | inactive | – | solubility [4]: Insoluble; Activity (HT-22 [1]): Non-toxic |
| CC(C)(C)OC(=O)N1CCN(CCOc2ccc(-c3nc4ccc(Oc5ccc(Cl)cc5)cc4o3)cc2)CC1 | 24.6% | – | Activity (HT-22 [1]): Non-toxic; inhibition at 10 µM (HT-22 [3]): 50.6% |
| CC(C)(C)OC(=O)N1CCN(CCCOc2ccc(-c3nc4ccc(Oc5ccc(Cl)cc5)cc4o3)cc2)CC1 | 40% | – | Activity (Mus musculus [6]): Active; Activity (Mus musculus [7]): Non-toxic; Activity (HT-22 [1]): Non-toxic; Activity (Mus musculus [8]): Active; inhibition at 10 µM (HT-22 [3]): 65%; Activity (Mus musculus [9]): Active; Activity (Mus musculus [10]): Active |
| FC(F)(F)c1ccc(Oc2ccc3nc(-c4ccc(OCCCN5CCCCC5)cc4)oc3c2)cc1 | 44.3% | 93.4 | – |
